The values that follow come from the EternaBench riboswitch data.

A word on the apparent Kd: it is the concentration giving half-maximal binding under the conditions of the assay.

The data set relates to MS2 coat protein. Nature of the data set: apparent Kd, MS2 coat protein; higher = weaker binding; RNA-MaP array; FMN 200 µM where present. The method, boiled down:
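Green signal was scaled to red-channel RNA signal and control-cluster median Fmax, and the apparent Kd was taken as the median of filtered per-cluster binding-curve fits. The binding series used SNAP-549-labelled MS2 coat protein from 0.7 or 1.5 nM, doubling to 3 µM, on designs transcribed by stalled E. coli RNA polymerase on Illumina sequencing-chip clusters. Each series ran without and then with constant ligand in 100 mM Tris-HCl pH 7.5, 80 mM KCl, 4 mM MgCl2, BSA, DTT, yeast tRNA and Tween-20.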

Setting [1] is: designed as: OFF switch for flavin mononucleotide, no ligand.
[2] abbreviates: ligand present: flavin mononucleotide, designed as: OFF switch for flavin mononucleotide.
[3] abbreviates: designed as: ON switch for flavin mononucleotide, no ligand.
The mark [4] stands for this setting: ligand present: flavin mononucleotide, designed as: ON switch for flavin mononucleotide.

With “GCUGCAUAGUCAGGAUAUGCAAAGUAAUAUAUGGAAACAUAUAUUACAACAUGAGGAUCACCCAUGUAGAAGGGACUGUGCAGU”, the “apparent Kd” value came out at 15.9 nM under setting [1] and 14.8 nM under setting [2].

For “GGAAAGUGAGGAUAUGGUAAAGUAAGUAUGUAGUAAGUAAUCCAGAAGGCACAUGAGGAUCACCCAUGUAAAUG”, the “apparent Kd” value came out at 28.1 nM under setting [1] and 35.7 nM under setting [2].

Turning to “UAUUGAUAAUAUUUUAACAUGAGGAUCACCCAUGUCGCUCGACAGGAUAUAUUUUAUUUGUUUAAGUAGAAGGGUCGCAGAUUU”, the “apparent Kd” value runs as follows: under setting [3], 117 nM; under setting [4], 103 nM.

“GAGCGAAAGCUCAAUGUCGAUAGCAGAAGGACAUCCAACAACAUGAAAACAUGAGGAUCACCCAUGUAGGAUAUGCUAUCGACU”: the “apparent Kd” value runs as follows: under setting [1], 6.8 nM; under setting [2], 7.4 nM.

In the case of “GGACGUCACAUAUACAUGAGGAUCACCCAUGUCAAAAGACAUGAGGAUAUGGAUCCUAAUUGGAUCCAGAAGGCAUGGACGUCC”, the “apparent Kd” value reads like this: under setting [3], 832 nM; under setting [4], 51.9 nM.

In the case of “UUUUAACAUGAGGAUCACCCAUGUGAGGAUAUCGAAAUUUAUAUUUAUAUUAAUUAAACGAGAAGGCACAUUUU”, the “apparent Kd” value was 90.9 nM under setting [1] and 110 nM under setting [2].

Take “GGUGGACAUGAGGAUCACCCAUGUGAGGAUAUCGGCUAUCUACUCGCUGUCGGUUGCUCGAGAAGGCACAUUGU”: the “apparent Kd” value reads like this: under setting [1], 177 nM; under setting [2], 171 nM.

Turning to “GGGUACAUGGGAGGAUAUCAUGUAAAUACAUGAGGAUCACCCAUGUCGAUGGAGACAUCGGAGAUUGAGAAGGCCGAUGUACCG”, the “apparent Kd” value reads like this: under setting [3], 21.1 nM; under setting [4], 37.8 nM.

For “AAUAAACUCACAGGAUAUAGCAGAGGUCGCGUAAACUUACAGGCGACGAUGCUAGAAGGGUGACCACAUGAGGAUCACCCAUGU”, the “apparent Kd” value by setting is: under setting [3], 871 nM; under setting [4], 118 nM.

In the case of “UCACGGGAUUGAGGAUAUAUAUGAAUUUUUUUUAUAGAAGGCAAAAUGUUAGAUUAUUCACUAUACAUGAGGAUCACCCAUGUU”, the “apparent Kd” value is, setting by setting: under setting [1], 26.9 nM; under setting [2], 24.2 nM.

With “UUAUGAGAGCAGGAUAUCUUAUUUUUUUUUUAUGGAGAAGGGCUCACAUGAGGAUCACCCAUGUGGUCCUAGAU”, the “apparent Kd” value under setting [1] was determined as 27.9 nM and the “apparent Kd” value under setting [2] turned out to be 54.4 nM.

Consider “CUAUGCGGAAUAGGAUAUUCAUUCAUGAGGAUAGAAGAAGGGUUACAUGAGGAUCACCCAUGUAUACACAUGAGGAUCCCUUAG”, for which the “apparent Kd” value was determined as 150 nM under setting [1] and 156 nM under setting [2].

Turning to “UUGAUGUCAUCAGGAUAUAGUAUUUAAGACAUAUCUUCUUUCUUACAUGAGGAUCACCCAUGUCGCUAGAAGGGAUGAAUGAUU”, the “apparent Kd” value turned out to be 18.7 nM under setting [1] and 15.4 nM under setting [2].

“UGAACUAUGUAGAAGGCCCAUAUUUAUAUUUAGGGAGGAUAUACAUGAGGAUCACCCAUGUAUAGAGCAAGUGGACUUGUCAGU”: the “apparent Kd” value was found to be 9.19 nM under setting [1] and 10.3 nM under setting [2].

For the sequence “UAUUUUAACUAAGGAUAUCUAUAUUAUUUUGAAACAUGAGGAUCACCCAUGUUCAUGGGAUUAUAGGAGAAGGUAGAUGAAUAA”, the “apparent Kd” value is 14.6 nM under setting [3] and 9.54 nM under setting [4].

For the sequence “GUAUAUACGUGGUACAUGAGGAUCACCCAUGUGUCUUUACAUGAGGAUAUGGAUUCUAAUUGGAUCCAGAAGGCAUGUAUAUAC”, the “apparent Kd” value reads like this: under setting [3], 73.1 nM; under setting [4], 27 nM.

Consider “AUAUAUACCCAGAAGGUGCCAGCGAGAGCUGCACAUGAGGAUCACCCAUGUUGUCGGUGACGACGCAAGGAUAUGGGUAUAUAU”, for which the “apparent Kd” value by setting is: under setting [3], 25.2 nM; under setting [4], 7.86 nM.

“UAGGGCGAGUUAUGUACAAGAUACAUGAGGAUCACCCAUGUGUAGGAUAUGACCCUUAUCGCUGGUCAGAAGGGCACGAGAAUC”: the “apparent Kd” value amounted to 74.1 nM under setting [1] and 94.2 nM under setting [2].

Consider “AUCAGCUCGUGAGGAUAUACAUCACUGCUUCGGCAGUGUGGUAAGGUCACAUGAGGAUCACCCAUGUAGAAGGCACGAGCUGAU”, for which the “apparent Kd” value was 13.1 nM under setting [1] and 279 nM under setting [2].

As for “UGUUGUAUUACAGGAUAUCUAUUAUUUUUGUUUAGAGAAGGGUAUUCACAUGAGGAUCACCCAUGUAUAUACGAGGAAGUUGUG”, the “apparent Kd” value was found to be 53.5 nM under setting [3] and 61.8 nM under setting [4].

Consider “UUUGAUUAAGUGAGGAUAUACUGUUUGUAUUGAUUGUAGAAGGUACAUGAGGAUCACCCAUGUUUAGUAUUUAU”, for which the “apparent Kd” value under setting [1] amounted to 20.5 nM and the “apparent Kd” value under setting [2] amounted to 20 nM.

Take “AAAAAACAUGAGGAUCACCCAUGUCAGGAUAUCCGAAAAAAAAAAAAAAAAAAAAAAAGGAGAAGGGACAAAAA”: the “apparent Kd” value is 100 nM under setting [1] and 83.8 nM under setting [2].

In the case of “GCCUCAUAGUAGAAGGGACUAUUACAGUAAUUUUUUUAGAUUAAAUAACAUGAGGAUCACCCAUGUCAGGAUAUACUAAGAGGC”, the “apparent Kd” value was determined as 26.4 nM under setting [1] and 37.1 nM under setting [2].

“UGGUACUAGGGAGGAUAUGGGAAGAUACAUGAGGAUCACCCAUGUUUAAGAAUGCCGUGAGGCAACUAGAAGGCCCUAGUACCU”: the “apparent Kd” value reads like this: under setting [3], 505 nM; under setting [4], 18.8 nM.

For the sequence “GGGUAGUGAGGAUAUCGUUGUUAGGAGGAGUAGGUAGGAGGCGAGAAGGCACAUGAGGAUCACCCAUGUAUGAA”, the “apparent Kd” value by setting is: under setting [1], 26.8 nM; under setting [2], 29 nM.

On to “GUGACUUAUAGAGGAUAUUGACAUGAGGAUCACCCAUGUAUUUGGGAGUGUUCACUGAAUUCUUACGAGAAGGCUAUAAGACAC”, for which the “apparent Kd” value by setting is: under setting [1], 229 nM; under setting [2], 224 nM.

Turning to “GCGUUGAUGUAGAAGGUACAUGAAUACUUUUAAUACCUCAAGUAACAUGAGGAUCACCCAUGUAGUAAGGAUAUACAUGAACGC”, the “apparent Kd” value is 34.7 nM under setting [3] and 29.5 nM under setting [4].

Regarding “GGAUAUGUCGUCUACAUGAGGAUCACCCAUGUUGAUAAACAUGAGGAUAUUGAUAAGAAUUGUAUCGAGAAGGUAUGUAGGUCC”, the “apparent Kd” value is 106 nM under setting [3] and 89.5 nM under setting [4].

With “AGCUACGUUUCGUAGCAGUGUCAUCGAGAAGGCUCAUAAACAUGAGGAUCACCCAUGUAAACAUGGGAGGAUAUCGAUGAUACA”, the “apparent Kd” value is, setting by setting: under setting [3], 39.6 nM; under setting [4], 6.5 nM.

As for “AAAUUGUCAGGAUAUCCUGCUAUACGCAAUAUGUAUUCACGGGAGAAGGGACAUGAGGAUCACCCAUGUUUGAA”, the “apparent Kd” value came out at 21.5 nM under setting [1] and 30 nM under setting [2].

As for “CGCAAGUCAGGAUAUUCGACUGGUAAAUCAGUGGAUCAGUAGGAGAAGGGACAUGAGGAUCACCCAUGUAUGUA”, the “apparent Kd” value was found to be 43.2 nM under setting [1] and 51.2 nM under setting [2].

With “AGGCACAUCGGAGGAUAUCAUGUAAAUACAUGAGGAUCACCCAUGUCGAUGGAGACAUCGGAGAUUGAGAAGGCCGAUGUACCG”, the “apparent Kd” value under setting [3] worked out at 175 nM and the “apparent Kd” value under setting [4] was 8.44 nM.

Turning to “CGUGAGUCAGGAUAUUAGUAGUGUGUGGAUACAUAUAUUGCUGAGAAGGGACAUGAGGAUCACCCAUGUAUACG”, the “apparent Kd” value is, setting by setting: under setting [1], 32 nM; under setting [2], 37.1 nM.

“AGUGCGUAUGUGAGGAUAUGCUGGUCCUUGGCUCGGCAGAAGGCACAUGAGGAUCACCCAUGUGGUGUCGUACG”: the “apparent Kd” value was 62.2 nM under setting [1] and 412 nM under setting [2].

“GCCUUAUCAGUCAGGAUAUACAAUAAAAUAAUUAAGUAGAAGGGACAUGAGGAUCACCCAUGUACAUUACAUUG”: the “apparent Kd” value is 18.6 nM under setting [1] and 53.5 nM under setting [2].

Take “GAUCAAAACACUCCUUACACUACAUGAGGAUCACCCAUGUAGCAGGAUAUCGUUGCUCCUCGCUGCGAGAAGGGCUACGGGCGG”: the “apparent Kd” value by setting is: under setting [1], 8.02 nM; under setting [2], 13.8 nM.

As to “GAGUGGAAGGCCGCUACAUGAGGAUCACCCAUGUGCUAAGCACAGGAUAUCGCGCUGGCCCGGCGCGAGAAGGGUGACGGCCUG”, the “apparent Kd” value under setting [3] turned out to be 674 nM and the “apparent Kd” value under setting [4] was found to be 324 nM.

For “AAAAGAAUAAAAGGAUAUAGGAAAGGAAGUGUACUAGAAGGUUUGUUAACAUGAGGAUCACCCAUGUGCUCAGACACAGGGUGC”, the “apparent Kd” value turned out to be 124 nM under setting [1] and 167 nM under setting [2].

In the case of “GCCAUGUCAGGAUAUAAGCUGUUGCCGAACGGUCAACACAAUUAGAAGGGACAUGAGGAUCACCCAUGUCCGAG”, the “apparent Kd” value under setting [1] worked out at 18.5 nM and the “apparent Kd” value under setting [2] came out at 20.3 nM.

Regarding “CAAGGUGGAGGAUAUACAUGAGGAUCACCCAUGUAAGGACAAUAAAUAAGAUGAAGAAGUAGAAGGCCACUCAA”, the “apparent Kd” value under setting [1] came out at 41.4 nM and the “apparent Kd” value under setting [2] was found to be 46.3 nM.

“UUCAAUCACAUAGGAUAUAGAAUAUUAUUUUUUUACAUGAGGAUCACCCAUGUUUUAUUGGGUUUCUAGAAGGAUGAGUUAUUA”: the “apparent Kd” value reads like this: under setting [3], 451 nM; under setting [4], 289 nM.

“GGAGCACACAUUAACAUGAGGAUCACCCAUGUCAAAAGACAUGAGGAUAUGGAUCCGAAAAGGAUCCAGAAGGCAUUGUGCUCC”: the “apparent Kd” value reads like this: under setting [3], 372 nM; under setting [4], 28.2 nM.

Take “AGGUAGCAAGGAUAUACAUGAGGAUCACCCAUGUAAAUGCACGUUUAGGCCCUGCUAUGUAGAAGGUGCACCCG”: the “apparent Kd” value runs as follows: under setting [1], 17.3 nM; under setting [2], 16.8 nM.

On to “GCUGAAAGUACAGGAUAUGAGAUAUAUGAUCACUCAGAAGGGUACCGGGACAUGAGGAUCACCCAUGUACUCUCAGCGAAAAUA”, for which the “apparent Kd” value by setting is: under setting [3], 165 nM; under setting [4], 553 nM.

Consider “GUUUACGCAUGAGGAUAUGCUCGCAUUUCAAGAGCAGAAGGUAUGUCUUUAGACAUGAGGAUCACCCAUGUAUUUAUCAUUGUA”, for which the “apparent Kd” value was 187 nM under setting [3] and 29.9 nM under setting [4].

Consider “GUCAGCUCGUGAGGAUAUACAACACUGCUUCGGCAGUGUAUUAAGAUCACAUGAGGAUCACCCAUGUAGAAGGCACGAGAUGAU”, for which the “apparent Kd” value is 14.3 nM under setting [1] and 237 nM under setting [2].

Turning to “GUAGCACAAGCAAAUGUAACAUGAGGAUCACCCAUGUGUUAUGAGGAUAUGGAUGUGAAGUUAAUCCAGAAGGCAUUAUGCUAC”, the “apparent Kd” value worked out at 25.2 nM under setting [3] and 13.2 nM under setting [4].

Consider “AUCUUGAGAGGAUAUACAUGAGGAUCACCCAUGUUUCUAACACCAUGCGGUCAUUUGCGUAGAAGGCUCGUCCG”, for which the “apparent Kd” value came out at 19.9 nM under setting [1] and 34.1 nM under setting [2].
